From PubChem
An excerpt weighted towards active compounds, which were near 1.9% of everything screened.
T cell modulator = modulators of CD8 T cell-vesicle binding, primary screen, mouse 2C CD8+ T cells, flow cytometry; 2C CD8+ T cell-vesicle binding; stronger effect = lower value; response (vesicle binding), % at 7 µM; 330,000 tested, 0.068% active;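 active = response, share of CD8 T cells binding vesicles, and their 90th percentile fluorescence all below set limits, cut at about 80% in these data, passing the limit was not always enough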;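 also: values below 100% mean blocked vesicle binding to the CD8+ T cells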
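Also added: QL9-peptide-loaded Drosophila micro-vesicles bearing Ld, ICAM-1 and B7-1; Test system: purified 2C TCR transgenic mouse naive CD8+ T cells; Measured by: cytometric PE anti-B7-1 and Alexa647 anti-CD8 signals after 1% paraformaldehyde fixation; Timing: binding step 1.5 h, 37 °C, antibody labelling 20 min, ice.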
KLK7 zymogen act = proKLK7 zymogen activators, primary screen, biochemical, fluorescence intensity | Kallikrein-7 (Homo sapiens), P49862 | purified proKLK7, EDANS-DABCYL substrate fluorescence; 100% is mature enzyme control, 0% vehicle | activation, % at 7 µM | 370,000 tested, 0.9% active | AID 652039, 2013;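 active = activation above the mean of all tested compounds plus 3 SD, computed per campaign excluding outliers beyond control limits, cut at about 13% in these data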
Target sequence (P49862 whole entry, looked up): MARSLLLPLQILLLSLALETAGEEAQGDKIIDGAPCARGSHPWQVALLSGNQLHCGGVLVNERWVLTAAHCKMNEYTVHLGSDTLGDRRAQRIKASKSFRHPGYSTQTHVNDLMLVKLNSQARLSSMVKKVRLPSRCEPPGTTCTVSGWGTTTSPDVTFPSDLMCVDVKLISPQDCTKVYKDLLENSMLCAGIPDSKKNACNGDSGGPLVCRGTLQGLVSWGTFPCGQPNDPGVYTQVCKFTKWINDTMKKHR
Rce1 inh = yeast Rce1p protease inhibitors, primary screen, biochemical, fluorescence, cell-free homogeneous. CAAX prenyl protease 2 (Saccharomyces cerevisiae (strain ATCC 204508 / S288c)), Q03530. yeast membranes, quenched prenylated peptide cleavage fluorescence. calls only. 290,000 tested, 0.27% active. AID 2563, 2010;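 active = fall in fluorescence gain of 50% or more versus controls, with final raw signal at or below 3038400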;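 also: plate controls were neutral control wells for no effect and wells lacking membranes for full effect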
Target sequence (Q03530 whole entry, looked up): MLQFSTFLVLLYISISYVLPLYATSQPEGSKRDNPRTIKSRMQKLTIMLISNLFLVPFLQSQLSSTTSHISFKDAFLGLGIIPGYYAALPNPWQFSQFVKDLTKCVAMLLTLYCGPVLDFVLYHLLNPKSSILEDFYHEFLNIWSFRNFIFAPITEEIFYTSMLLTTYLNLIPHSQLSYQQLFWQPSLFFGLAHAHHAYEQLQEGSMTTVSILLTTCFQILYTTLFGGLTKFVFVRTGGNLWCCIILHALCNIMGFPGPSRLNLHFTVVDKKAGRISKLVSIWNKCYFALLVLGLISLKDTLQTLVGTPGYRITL
MIN6 prolif = inducers of MIN6 beta-cell proliferation, primary screen, ATP luminescence, uHTS. MIN6 cells proliferation, ATPlite luminescence, 48 h; cells starved in 0.2% serum; 100% = growth in 10% serum. 330,000 tested, 0.29% active. proliferation, % at 10 µM;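 active = compounds whose signal lies at least 3.5 SD above the mean of all wells on their plate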;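 also: 0% = DMSO-treated cells in low-serum medium and 100% = 10% serum control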
Yeast superoxide = reduction of superoxide in aged yeast, primary screen, HTS. S. cerevisiae aged cells, superoxide DHE fluorescence; stronger effect = lower value. 330,000 tested, 0.18% active. superoxide response (% of plate mean), % at 10 µM;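 active = superoxide response under a set limit, about three screen SD below normal, cut at about 65% in these data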;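 also: yeast aged for seven days with compound at 30 °C before DHE staining; 100% = average MFI of all compound-treated wells on the plate with controls excluded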
V-ATPase pH = regulators of yeast V-ATPase proton pumping, primary screen, pHLuorin cytosolic pH fluorescence; S. cerevisiae; response, % at 10 µM; AID 504577, 2011; 350,000 tested, 0.37% active; in the data active = response mostly above about 7.3%, no sharp cut-off; inactive = mostly below about 5.4%; also: actives read high
* marks the source's active call; other numbers are inactive results; i = inactive; x = not tested or not shown; + = active, no number.

SMILES | T cell modulator | KLK7 zymogen act | Rce1 inh | MIN6 prolif | Yeast superoxide | V-ATPase pH
COc1ccccc1C(=O)NCCN=C1NS(=O)(=O)c2ccccc21 | i | 0 | i | -5 | 89 | 5
S=c1[nH]nc(-c2ccccc2)o1 | 172 | 0 | + | -1 | 97 | -2
CCCCNC(=O)c1cnc2n(c1=O)CCS2 | 26* | 0 | i | -2 | 104 | -6
COc1cc(CCC(=O)OCC(=O)NCc2ccc(Cl)cc2)cc(OC)c1OC | 482 | -1 | i | -1 | 94 | 6
COc1cccc(Nc2nc(C)nc3c2oc2ccccc23)c1 | 330 | 2 | + | 1 | 92 | 3
CCOc1ccc(NC(=O)c2cc(-c3ccc(Cl)cc3)nc3ccccc23)cc1 | x | 1 | x | x | x | x
CCCCNc1c(-c2ccc(SC(C)CC)c(OC)c2)nc2ccc(C)cn12 (configuration not stated) | 197 | -75 | + | -8 | 87 | 3
Cc1ccc(C)c(NC(=O)C2CCCN2S(=O)(=O)c2cccnc2)c1 (configuration not stated) | x | 0 | x | x | x | x
C=CCN(c1ccccc1)S(=O)(=O)c1cccc(C(=O)OCC(=O)NCCOC)c1 | 304 | -1 | i | 0 | 107 | -1
O=C(NC1CC1)c1ccc2c(c1)N(Cc1ccccc1)CCS2 | 422 | -6 | + | -1 | 104 | -2
COc1ccc(Cn2nnnc2C(c2cccs2)N2CCCCCC2)cc1 (configuration not stated) | 52* | 0 | i | -5 | 85 | 0
CCOC(=O)c1cc(-c2ccccc2)sc1NC(=O)C(C)Sc1nnnn1C (configuration not stated) | 376 | 0 | + | -3 | 111 | 1
Cc1ccc(-c2cc(C(=O)NN=Cc3ccc(N(C)C)cc3)[nH]n2)cc1C | x | 0 | x | x | x | x
COc1cccc(NC(=S)N(CCc2nc3cc(C)c(C)cc3[nH]2)Cc2cccnc2)c1 | 236 | -1 | i | -1 | 105 | 2
Cc1ccccc1C(=O)NC(=S)NC1CCSC1=O (configuration not stated) | 218 | -1 | i | -1 | 88 | 0
COc1cccc2[nH]c3c(N4CCCCC4)ncnc3c12 | 70 | 8 | i | 0 | 105 | -1
O=C(N/N=C/c1ccccc1)c1ccc(N2CCCC2=O)cc1 | 0 | 0 | i | -5 | 102 | 1
COc1cccc(-c2cn3nc(C)c(C)nc3n2)c1 | 148 | 2 | i | -1 | 94 | 2
O=C(O)CCC(=O)Nc1nc2nc(-c3ccccc3)cc(-c3ccccc3)n2n1 | 335 | 5 | + | -2 | 112 | -2
COc1cc(-c2cc(-c3ccc(O)cc3)nc(N)c2C#N)ccc1O | 168 | 0 | + | -4 | 100 | 0
COc1ccc(N(CC(=O)Nc2nccs2)S(=O)(=O)c2c(C)nn(C)c2C)cc1 | 312 | 0 | x | 4 | 102 | 14*
CC(C)c1ccccc1OCC(=O)Nc1ccccc1C(=O)N1CCOCC1 | 399 | 0 | i | -2 | 114 | 3
Cc1nn(CCc2nn[nH]n2)c2nc(-c3ccc(Br)cc3)cc(C(F)(F)F)c12 | 469 | -2 | i | -5 | 121 | 2
Cc1ccc(C(=O)NNC(=O)Cc2nc3nc(C)cc(C)n3n2)cc1 | 334 | 0 | i | -2 | 86 | 2
COc1ccc(S(=O)(=O)N2CCOC23CCN(C(=O)c2ccccc2Br)CC3)cc1 | 539 | 0 | i | -3 | 117 | -1
SMILES | T cell modulator | KLK7 zymogen act | Rce1 inh | MIN6 prolif | Yeast superoxide | V-ATPase pH
CC12C=CC3(CN(Cc4ccccc4)C(=O)C3C1C(=O)NCc1ccco1)O2 (configuration not stated) | 201 | 0 | i | -2 | 105 | 17*
O=C(NCc1ccc(Cl)cc1)c1ccc(CNc2c(N3CCOCC3)c(=O)c2=O)cc1 | 154 | 0 | i | 0 | 106 | 5
O=C(NNc1ccccc1)Nc1cc(Cl)ccc1Cl | x | 0 | x | x | x | 2
CC1CCc2c(sc(NC(=O)Cn3nc(C(F)(F)F)c4c3CCCCC4)c2C#N)C1 (configuration not stated) | 0.0* | 0 | x | -3 | 99 | 0
COC(=O)c1cccc2c1-c1ccccc1/C2=N/O | 225 | 1 | i | 5.5* | 99 | -3
Cc1ccc2nc(-c3ccccc3)cn2c1 | 145 | 0 | + | -6 | 86 | x
CCn1c(COc2cccc(C)c2)nnc1SCC(=O)NC1CCCC1 | 207 | 1 | + | -2 | 95 | -4
COc1ccc(NC(=O)CN(C)S(=O)(=O)c2ccc3c(c2)NC(=O)CS3)cc1 | 302 | 1 | i | -4 | 99 | -1
NS(=O)(=O)c1ccc(CCNC(=O)C2CCN(S(=O)(=O)c3cccc4cccnc34)CC2)cc1 | 54* | x | i | 0 | 96 | -1
Cc1ccc(S(=O)(=O)N2CCOCC2)cc1C(=O)Nc1ccc(C(N)=O)cc1 | 217 | 1 | i | -3 | 107 | 16*
Cc1ccc(-n2c(Cc3cccn3C)nnc2SCC(=O)N2CCN(c3ccccc3)CC2)cc1 | 308 | 2 | i | 3 | 94 | 20*
COCCN1C(=O)[C@H]2C[C@@]13O[C@H](C1CCCCC1)N=C3CC1c3ccccc3C[C@@]12C (some centres not stated) | x | 0 | x | x | x | x
COc1ccc(C[C@H]2c3cc(O)c(OC)cc3CC[N+]2(C)[O-])cc1O (some centres not stated) | 353 | 0 | + | -3 | 101 | 0
COc1ccc(C2=NN(C(=O)CCC(=O)O)C(c3cccs3)C2)cc1 (configuration not stated) | 312 | 1 | + | 1 | 107 | -3
COc1ccc(/C=C/c2c(-c3ccc(OC)cc3)oc3ccc(-c4ccc(OC)cc4)cc23)cc1 | 500 | 0 | i | -2 | 91 | 3
CCOc1ccc(-c2c(C(=O)N/N=C/c3cccs3)nnn2-c2nonc2N)cc1 | 596 | 0 | + | 3 | 113 | 7
O=C(CSc1ncnc2ccccc12)NCc1ccc2c(c1)OCO2 | 207 | 0 | i | 7.7* | 97 | 2
Oc1c(N=NC(=S)Nc2ccccc2F)c2ccccc2n1Cc1ccccc1Cl | 260 | 0 | + | -6 | 92 | -2
COc1ccc(S(=O)(=O)NCCC(=O)OCC(=O)NC2CC2)cc1 | 498 | 0 | x | 0 | 107 | -2
CSc1nc(NCCCO)c2c3c(sc2n1)CN(C)CC3 | 469 | 4 | i | 1 | 103 | -4
Cc1ccc(Cn2c(SCC(=O)N3CC(=O)Nc4ccccc43)nc3ccccc3c2=O)cc1 | 666 | -1 | i | -1 | 96 | -2
CC(CC(=O)Nc1ccc2c(c1)c(=O)n(C)n2Cc1ccc(Cl)cc1)C(F)(F)F (configuration not stated) | x | 11 | x | x | x | x
